# Legend:
# Rattus norvegicus [1] = experiment: Change in diastolic blood pressure after iv administration of 1 mg/kg in anesthetized rats; format: functional, Artery
# Rattus norvegicus [2] = experiment: Maximum rate of rise of the left ventricular isovolumetric pressure was measured after iv administration of 1 mg/kg in anesthetized rats; format: functional, Heart left ventricle
# Rattus norvegicus [3] = experiment: Change in heart rate after iv administration of 1 mg/kg in anesthetized rats; format: functional
# Rattus norvegicus [4] = experiment: Change in systolic blood pressure after iv administration of 1 mg/kg in anesthetized rats; format: functional, Artery
# Rattus norvegicus [5] = experiment: Change in systolic blood pressure after iv administration of 12 uM/kg in anesthetized rats; format: functional, Artery
# Method in brief: (§1)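 Doses were 4.12 µM/kg (two agents), guanethidine 25, clonidine 0.108, hexamethonium 12, reserpine 8, papaverine 5 and histamine […]. Peak changes in systolic BP or HR were recorded.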
# Rattus norvegicus [6] = experiment: Change in heart rate after iv administration of 12 uM/kg in anesthetized rats; format: functional
# Rattus norvegicus [7] = experiment: Maximum rate of rise of the left ventricular isovolumetric pressure was measured after iv administration of 12 uM/kg in anesthetized rats; format: functional, Heart left ventricle
# Rattus norvegicus [8] = experiment: Change in diastolic blood pressure after iv administration of 12 uM/kg in anesthetized rats; format: functional, Artery
# Rattus norvegicus [9] = experiment: Change in heart rate after iv administration of 2.5 ug/kg in anesthetized rats
# Rattus norvegicus [10] = experiment: Change in systolic blood pressure after iv administration of 2.5 mg/kg in anesthetized rats; format: functional, Artery
# Rattus norvegicus [11] = experiment: Change in diastolic blood pressure after iv administration of 2.5 ug/kg in anesthetized rats
# Rattus norvegicus [12] = experiment: Maximum rate of rise of the left ventricular isovolumetric pressure was measured after iv administration of 2.5 mg/kg in anesthetized rats; ratio given for dP/dt; format: functional, Heart left ventricle
# Rattus norvegicus [13] = experiment: Change in heart rate after iv administration of 25 uM/kg in anesthetized rats; format: functional
# Rattus norvegicus [14] = experiment: Maximum rate of rise of the left ventricular isovolumetric pressure was measured after iv administration of 25 uM/kg in anesthetized rats; ratio given for dP/dt; format: functional, Heart left ventricle
# Rattus norvegicus [15] = experiment: Change in diastolic blood pressure after iv administration of 25 uM/kg in anesthetized rats; format: functional, Artery
# Rattus norvegicus [16] = experiment: Change in systolic blood pressure after iv administration of 25 uM/kg in anesthetized rats; format: functional, Artery; method in brief: as §1
# Rattus norvegicus [17] = experiment: Change in diastolic blood pressure after iv administration of 8 uM/kg in anesthetized rats; format: functional, Artery
# Rattus norvegicus [18] = experiment: Maximum rate of rise of the left ventricular isovolumetric pressure was measured after iv administration of 8 uM/kg in anesthetized rats; ratio given for dP/dt; format: functional, Heart left ventricle
# Rattus norvegicus [19] = experiment: Change in heart rate after iv administration of 8 uM/kg in anesthetized rats; format: functional; method in brief: as §1
# Rattus norvegicus [20] = experiment: Change in systolic blood pressure after iv administration of 8 uM/kg in anesthetized rats; format: functional, Artery
# Rattus norvegicus [21] = experiment: Change in heart rate after iv administration of 0.625 ug/kg in anesthetized rats
# Rattus norvegicus [22] = experiment: Change in diastolic blood pressure after iv administration of 0.625 mg/kg in anesthetized rats; format: functional, Artery
# Rattus norvegicus [23] = experiment: Change in systolic blood pressure after iv administration of 0.625 ug/kg in anesthetized rats
# Rattus norvegicus [24] = experiment: Maximum rate of rise of the left ventricular isovolumetric pressure was measured after iv administration of 0.625 mg/kg in anesthetized rats; format: functional, Heart left ventricle
# Rattus norvegicus [25] = experiment: Change in diastolic blood pressure after iv administration of 5 uM/kg in anesthetized rats; format: functional, Artery
# Rattus norvegicus [26] = experiment: Maximum rate of rise of the left ventricular isovolumetric pressure was measured after iv administration of 5 uM/kg in anesthetized rats; ratio given for dP/dt; format: functional, Heart left ventricle
# Rattus norvegicus [27] = experiment: Change in heart rate after iv administration of 5 uM/kg in anesthetized rats; format: functional; method in brief: as §1
# Rattus norvegicus [28] = experiment: Change in systolic blood pressure after iv administration of 5 uM/kg in anesthetized rats; format: functional, Artery
structure (smiles),measurement,setting,value
NC[C@H](O)c1ccc(O)c(O)c1 [NOREPINEPHRINE],BP,Rattus norvegicus [1],25 mmHg
same,dP/dt,Rattus norvegicus [2],5564 mmHg s-1
same,Heart rate,Rattus norvegicus [3],28 beats min-1
same,BP,Rattus norvegicus [4],43 mmHg
C[N+](C)(C)CCCCCC[N+](C)(C)C.[Cl-].[Cl-] [HEXAMETHONIUM CHLORIDE],BP,Rattus norvegicus [5],-48 mmHg
same,Heart rate,Rattus norvegicus [6],-46 beats min-1
same,dP/dt,Rattus norvegicus [7],-4421 mmHg s-1
same,BP,Rattus norvegicus [8],-40 mmHg
CC(=O)OCC[N+](C)(C)C [ACETYLCHOLINE],Heart rate,Rattus norvegicus [9],-27 beats min-1
same,BP,Rattus norvegicus [10],-25 mmHg
same,BP,Rattus norvegicus [11],-31 mmHg
same,dP/dt,Rattus norvegicus [12],-4451 mmHg s-1
N=C(N)NCCN1CCCCCCC1 [GUANETHIDINE],Heart rate,Rattus norvegicus [13],-24 beats min-1
same,dP/dt,Rattus norvegicus [14],-1090 mmHg s-1
same,BP,Rattus norvegicus [15],-22 mmHg
same,BP,Rattus norvegicus [16],-29 mmHg
COC(=O)[C@H]1[C@H]2C[C@@H]3c4[nH]c5cc(OC)ccc5c4CCN3C[C@H]2C[C@@H](OC(=O)c2cc(OC)c(OC)c(OC)c2)[C@@H]1OC [RESERPINE],BP,Rattus norvegicus [17],-29 mmHg
same,dP/dt,Rattus norvegicus [18],-1438 mmHg s-1
same,Heart rate,Rattus norvegicus [19],-51 beats min-1
same,BP,Rattus norvegicus [20],-35 mmHg
CNC[C@H](O)c1ccc(O)c(O)c1 [EPINEPHRINE],BP,Rattus norvegicus [1],16 mmHg
same,dP/dt,Rattus norvegicus [2],8416 mmHg s-1
same,Heart rate,Rattus norvegicus [3],41 beats min-1
same,BP,Rattus norvegicus [4],25 mmHg
CC(C)NCC(O)c1ccc(O)c(O)c1 (configuration not stated) [ISOPROTERENOL],Heart rate,Rattus norvegicus [21],46 beats min-1
same,BP,Rattus norvegicus [22],-31 mmHg
same,BP,Rattus norvegicus [23],-20 mmHg
same,dP/dt,Rattus norvegicus [24],9844 mmHg s-1
COc1ccc(Cc2nccc3cc(OC)c(OC)cc23)cc1OC [PAPAVERINE],BP,Rattus norvegicus [25],-15 mmHg
same,dP/dt,Rattus norvegicus [26],-1204 mmHg s-1
same,Heart rate,Rattus norvegicus [27],-18 beats min-1
same,BP,Rattus norvegicus [28],-20 mmHg
